# Data from ChEMBL document CHEMBL4689842, “EUbOPEN Chemogenomics Library wave 1” (2021).
# Values joined by “and” are separate entries in the source; they are usually repeats but may differ in a detail not shown here. Equal entries are not always repeated.
# System: U2OS
# Assay: Multiplex assay against U2OS
# Type: toxicity, cell-based
# Conditions: human, 10 µM, compound concentration 10 uM
# In short: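 Values for tubulin, mitochondrial-mass and membrane-permeability phenotypes are per cents of cells with healthy nuclei. These cells were identified by CellPathfinder machine-learning gating of live cells that had been stained at seeding with Hoechst33342, BioTracker Green Microtubule Cytoskeleton Dye, MitoTracker Red and Annexin V Alexa Fluor 680 and imaged on a CQ1 microscope at 37°C and 5% CO2 after compound addition. The gating first set Hoechst high-intensity objects apart from normal cells, then split normal cells into healthy, pyknosed or fragmented nuclei, and pyknosed cells into mitotic or apoptotic.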
compound,measurement,setting,value
CNCc1ccccc1-c1csc([C@H](C)Nc2nc(C)nc3cc(OC)c(OC)cc23)c1 [BAY-294],Population Apoptotic (%),"12 h, replicate 1",76% and 59%
same,Population Hoechst High Intensity Objects (%),"12 h, replicate 1",7% and 6% and 3%
same,Population Membrane Permeable-Phenotype (%),"12 h, replicate 1",100% and 75% and 50%
same,Population Mitochondria Different-Phenotype (%),"12 h, replicate 1",100% and 90% and 41%
same,Population Mitotic Cells (%),"12 h, replicate 1",23% and 40%
same,Population Normal (%),"12 h, replicate 1",92% and 93% and 96%
same,Population Tubulin-Different-Phenotype (%),"12 h, replicate 1",100% and 97%
same,Population Apoptotic (%),"12 h, replicate 2",54% and 57% and 68%
same,Population Healthy Nuclei (%),"12 h, replicate 2",38% and 23% and 66%
same,Population Membrane Permeable-Phenotype (%),"12 h, replicate 2",88% and 86% and 54%
same,Population Mitochondria Different-Phenotype (%),"12 h, replicate 2",96% and 93% and 66%
same,Population Mitotic Cells (%),"12 h, replicate 2",45% and 42% and 31%
same,Population Normal (%),"12 h, replicate 2",88% and 44%
same,Population Apoptotic (%),"24 h, replicate 1",90% and 93% and 54%
same,Population Membrane Permeable-Phenotype (%),"24 h, replicate 1",100% and 54%
same,Population Mitochondria Different-Phenotype (%),"24 h, replicate 1",100% and 75%
same,Population Normal (%),"24 h, replicate 1",94% and 86% and 96%
same,Population Pyknosed Nuclei (%),"24 h, replicate 1",57% and 70%
same,Population Tubulin-Different-Phenotype (%),"24 h, replicate 1",100%
same,Population Apoptotic (%),"24 h, replicate 2",92% and 52% and 78%
same,Population Fragmented Nuclei (%),"24 h, replicate 2",30% and 52%
same,Population Membrane Permeable-Phenotype (%),"24 h, replicate 2",66% and 85%
same,Population Mitochondria Different-Phenotype (%),"24 h, replicate 2",76% and 92%
same,Population Normal (%),"24 h, replicate 2",82% and 92% and 45%
same,Population Pyknosed Nuclei (%),"24 h, replicate 2",55% and 31% and 27%
same,Population Tubulin-Different-Phenotype (%),"24 h, replicate 2",98% and 85%
same,Population Apoptotic (%),"48 h, replicate 1",98%
same,Population Fragmented Nuclei (%),"48 h, replicate 1",36%
same,Population Healthy Nuclei (%),"48 h, replicate 1",1%
same,Population Hoechst High Intensity Objects (%),"48 h, replicate 1",13%
same,Population Membrane Permeable-Phenotype (%),"48 h, replicate 1",100%
same,Population Mitochondria Different-Phenotype (%),"48 h, replicate 1",100%
same,Population Mitotic Cells (%),"48 h, replicate 1",1%
same,Population Normal (%),"48 h, replicate 1",86%
same,Population Pyknosed Nuclei (%),"48 h, replicate 1",62%
same,Population Tubulin-Different-Phenotype (%),"48 h, replicate 1",100%
same,Population Apoptotic (%),"48 h, replicate 2",70%
same,Population Fragmented Nuclei (%),"48 h, replicate 2",44%
same,Population Healthy Nuclei (%),"48 h, replicate 2",18%
same,Population Hoechst High Intensity Objects (%),"48 h, replicate 2",61%
same,Population Mitotic Cells (%),"48 h, replicate 2",30%
same,Population Normal (%),"48 h, replicate 2",38%
same,Population Pyknosed Nuclei (%),"48 h, replicate 2",37%
CN(C)c1ncnc(-c2ccc3nc(Nc4cc(CN5CCN(C(=O)CC(F)(F)F)CC5)ccn4)[nH]c3c2)c1Cl [BAY-440],Population Apoptotic (%),"12 h, replicate 1",23%
same,Population Fragmented Nuclei (%),"12 h, replicate 1",5%
same,Population Healthy Nuclei (%),"12 h, replicate 1",88% and 91%
same,Population Hoechst High Intensity Objects (%),"12 h, replicate 1",3% and 1%
same,Population Mitochondria Different-Phenotype (%),"12 h, replicate 1",32% and 17%
same,Population Mitotic Cells (%),"12 h, replicate 1",76%
same,Population Normal (%),"12 h, replicate 1",96% and 98%
same,Population Pyknosed Nuclei (%),"12 h, replicate 1",6% and 3%
same,Total Cell Count,"12 h, replicate 1",204 and 178
same,Population Fragmented Nuclei (%),"12 h, replicate 2",10% and 7%
same,Population Healthy Nuclei (%),"12 h, replicate 2",83% and 90%
same,Population Hoechst High Intensity Objects (%),"12 h, replicate 2",8%
same,Population Mitochondria Different-Phenotype (%),"12 h, replicate 2",38% and 19%
same,Population Mitotic Cells (%),"12 h, replicate 2",66% and 100%
same,Population Normal (%),"12 h, replicate 2",91%
same,Population Pyknosed Nuclei (%),"12 h, replicate 2",1%
same,Total Cell Count,"12 h, replicate 2",103 and 116
same,Population Apoptotic (%),"24 h, replicate 1",37% and 26%
same,Population Fragmented Nuclei (%),"24 h, replicate 1",7% and 2%
same,Population Healthy Nuclei (%),"24 h, replicate 1",81% and 89%
same,Population Hoechst High Intensity Objects (%),"24 h, replicate 1",3% and 2%
same,Population Mitotic Cells (%),"24 h, replicate 1",62% and 73%
same,Population Normal (%),"24 h, replicate 1",96% and 97%
same,Population Pyknosed Nuclei (%),"24 h, replicate 1",8%
same,Total Cell Count,"24 h, replicate 1",221 and 230
same,Population Fragmented Nuclei (%),"24 h, replicate 2",8% and 3%
same,Population Healthy Nuclei (%),"24 h, replicate 2",79% and 95%
same,Population Hoechst High Intensity Objects (%),"24 h, replicate 2",6% and 8%
same,Population Mitochondria Different-Phenotype (%),"24 h, replicate 2",50% and 33%
same,Population Mitotic Cells (%),"24 h, replicate 2",50% and 100%
same,Population Normal (%),"24 h, replicate 2",93% and 91%
same,Population Pyknosed Nuclei (%),"24 h, replicate 2",11% and 1%
same,Total Cell Count,"24 h, replicate 2",108 and 135
COc1ccc(Oc2cc(NCCC(F)(F)F)c3ncc(-c4ccc(C(=O)NC5CC5)c(C)c4)n3n2)c(F)c1F [BAY-1217389],Population Apoptotic (%),"12 h, replicate 1",40% and 58%
same,Population Fragmented Nuclei (%),"12 h, replicate 1",9% and 11%
same,Population Healthy Nuclei (%),"12 h, replicate 1",83% and 73%
same,Population Hoechst High Intensity Objects (%),"12 h, replicate 1",4%
same,Population Membrane Permeable-Phenotype (%),"12 h, replicate 1",66% and 23%
same,Population Mitotic Cells (%),"12 h, replicate 1",60% and 41%
same,Population Normal (%),"12 h, replicate 1",95%
same,Population Pyknosed Nuclei (%),"12 h, replicate 1",7% and 15%
same,Population Tubulin-Different-Phenotype (%),"12 h, replicate 1",97% and 100%
same,Total Cell Count,"12 h, replicate 1",148 and 164
same,Population Apoptotic (%),"12 h, replicate 2",60% and 55%
same,Population Fragmented Nuclei (%),"12 h, replicate 2",19%
same,Population Healthy Nuclei (%),"12 h, replicate 2",85% and 59%
same,Population Hoechst High Intensity Objects (%),"12 h, replicate 2",17% and 11%
same,Population Membrane Permeable-Phenotype (%),"12 h, replicate 2",53% and 63%
same,Population Mitotic Cells (%),"12 h, replicate 2",40% and 45%
same,Population Normal (%),"12 h, replicate 2",82% and 88%
same,Population Tubulin-Different-Phenotype (%),"12 h, replicate 2",88%
same,Total Cell Count,"12 h, replicate 2",114 and 108
same,Population Apoptotic (%),"24 h, replicate 1",52% and 69%
same,Population Fragmented Nuclei (%),"24 h, replicate 1",10% and 14%
same,Population Healthy Nuclei (%),"24 h, replicate 1",77% and 65%
same,Population Hoechst High Intensity Objects (%),"24 h, replicate 1",5% and 2%
same,Population Membrane Permeable-Phenotype (%),"24 h, replicate 1",38% and 41%
same,Population Mitochondria Different-Phenotype (%),"24 h, replicate 1",44% and 83%
same,Population Mitotic Cells (%),"24 h, replicate 1",47% and 30%
same,Population Normal (%),"24 h, replicate 1",94% and 97%
same,Population Pyknosed Nuclei (%),"24 h, replicate 1",11% and 20%
same,Population Tubulin-Different-Phenotype (%),"24 h, replicate 1",92% and 99%
same,Total Cell Count,"24 h, replicate 1",154 and 167
same,Population Apoptotic (%),"24 h, replicate 2",50% and 60%
same,Population Fragmented Nuclei (%),"24 h, replicate 2",13%
same,Population Healthy Nuclei (%),"24 h, replicate 2",75% and 54%
same,Population Hoechst High Intensity Objects (%),"24 h, replicate 2",10% and 13%
same,Population Membrane Permeable-Phenotype (%),"24 h, replicate 2",39% and 78%
same,Population Mitochondria Different-Phenotype (%),"24 h, replicate 2",59% and 95%
same,Population Mitotic Cells (%),"24 h, replicate 2",50% and 39%
same,Population Normal (%),"24 h, replicate 2",89% and 86%
same,Population Pyknosed Nuclei (%),"24 h, replicate 2",14% and 32%
same,Population Tubulin-Different-Phenotype (%),"24 h, replicate 2",87% and 100%
same,Total Cell Count,"24 h, replicate 2",110 and 101
